Published values of several laboratories.
Protocols differ between the studies behind these lines.
Read-out: enzyme activity
Mode: inhibitor
CDK2 with cyclin A: Cyclin-dependent kinase 2, with cyclin A (CDK2, Homo sapiens, UniProt P24941)
CDK2: Cyclin-dependent kinase 2 (CDK2, Homo sapiens, UniProt P24941)

| SMILES | target | technique | concentration | inhibition [%] |
| --- | --- | --- | --- | --- |
| CCCS(=O)(=O)Nc1ccc(F)c(C(=O)c2c[nH]c3ncc(-c4ccc(Cl)cc4)cc23)c1F | Cyclin-dependent kinase 2, with cyclin E (CDK2, Homo sapiens, UniProt P24941) |  | 1 µM | < 10 |
| COc1cc(-c2cc(-c3ccc(N4CCNCC4)cc3)cnc2N)cc(OC)c1OC | CDK2 with cyclin A |  | 1 µM | 2 |
| CN1CC(Oc2cnc(C#N)cc2-c2ccn3nc(NC(=O)C4CC4)cc3c2)C1 | CDK2 with cyclin A |  | 1 µM | 0 |
| CNC(=O)c1ccccc1Nc1cc(Nc2ccc(N3CCOCC3)cc2OC)ncc1C(F)(F)F | CDK2 |  | 1 µM | > 50 |
| Cn1cnc(Br)c1C1=CN(c2ncnc3[nH]cnc23)CCS1 | CDK2 | radiometric | 2 µM | 50.8 |
| COc1cc2ncnc(Nc3ccc(Oc4ccccc4)c(C)c3C)c2cc1OC | CDK2 with cyclin A |  | 1 µM | 1 |
| CN(C)C1CCN(CC#Cc2nn(C3CCCC3)c3nc(NCc4ccccc4)ncc23)C1 (stereo not drawn) | CDK2 with cyclin A | FRET | 0.1 µM | 7 |
| CC/C(=N\NC(=O)NCc1cccc(O)c1)c1ccc(O)c(C)c1O | Cyclin-dependent kinase 2, with cyclin E1 (CDK2, Homo sapiens, UniProt P24941) |  | 0.1 µM | -16.4 |
| Cn1cncc1C1=CN(c2ncnc3[nH]cnc23)CCS1 | CDK2 | radiometric | 2 µM | 49.1 |
| Nc1nc(Nc2ccc(S(N)(=O)=O)cc2)sc1C(=O)c1ccccc1[N+](=O)[O-] | CDK2 |  | 0.1 µM | 95 to 96 |
| CS(=O)(=O)Nc1cccc(-c2csc(NC(=O)CSc3nc4nccnc4c(=O)n3CCc3ccccc3)n2)c1 | Cyclin-dependent kinase 2, with cyclin O (CDK2, Homo sapiens, UniProt P24941) |  | 10 µM | 8 |
| CSc1nc(C)c(-c2ccnc(Nc3ccc(N4CCOCC4)cc3)c2)[nH]1 | CDK2 |  | 10 µM | 66.4 |
